CHRM5 antagonist = CHRM5 antagonism in calcium assay; hit rate 0.59% among 360,000; CHO-hM5 cells, Fluo-8 calcium fluorescence, ACh EC80; AID 624040; inhibition, % at 3 µM;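 active = inhibition above a per-plate cutoff, the mean of that plate's test compounds plus 3 SD, cut at about 27% in these data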;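 also: 0% = acetylcholine EC80 with DMSO and 100% = DMSO without agonist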
Target sequence (P08912 whole entry, looked up): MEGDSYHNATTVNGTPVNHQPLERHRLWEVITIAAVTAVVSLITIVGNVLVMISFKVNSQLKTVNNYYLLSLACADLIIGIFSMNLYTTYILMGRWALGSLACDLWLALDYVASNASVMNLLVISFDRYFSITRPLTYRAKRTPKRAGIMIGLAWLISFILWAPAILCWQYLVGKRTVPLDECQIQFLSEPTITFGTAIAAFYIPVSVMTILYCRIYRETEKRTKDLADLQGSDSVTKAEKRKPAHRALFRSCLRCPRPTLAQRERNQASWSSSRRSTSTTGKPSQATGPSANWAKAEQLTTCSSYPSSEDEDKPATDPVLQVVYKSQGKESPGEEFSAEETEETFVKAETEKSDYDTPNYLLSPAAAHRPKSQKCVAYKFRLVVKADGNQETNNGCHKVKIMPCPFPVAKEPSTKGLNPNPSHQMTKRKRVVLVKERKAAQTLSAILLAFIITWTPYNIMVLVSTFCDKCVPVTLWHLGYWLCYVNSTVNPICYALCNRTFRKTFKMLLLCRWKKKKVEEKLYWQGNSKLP
CHRM5 agonist = CHRM5 agonism in calcium assay | CHO-K1 hM5 cells, Fluo-8 calcium fluorescence; 0% DMSO wells, 100% maximal acetylcholine response | activation, % at 3 µM | hit rate 0.19% among 360,000 | AID 624037;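 active = activation above the run's mean over test compounds plus 3 SD, cut at about 23% in these data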;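 also: signal is peak over basal fluorescence ratio across the kinetic read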
CHRM4 PAM = positive allosteric modulators of human muscarinic M4 receptor; hit rate 0.4% among 360,000; CHO-K1 hM4/Gqi5, Fluo-8 calcium fluorescence, ACh EC20; 0% = ACh EC20, 100% = maximal ACh; P08173; activation, % at 3 µM; AID 624126;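 active = activation above its plate's cutoff, the mean activation of sample wells plus 3 SD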
CHRM4 agonist = CHRM4 agonism in calcium assay | P08173 | CHO-K1 hM4/Gqi5, Fluo-8 calcium fluorescence; vehicle 0%, full acetylcholine response 100% | activation, % at 3 µM | hit rate 0.14% among 360,000 | AID 624127;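 active = activation above the run mean over all test wells plus 3 SD, cut at about 32% in these data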;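 also: peak over basal fluorescence ratio per well then scaled between controls; 0% = DMSO wells and 100% = acetylcholine at EC100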
CHRM5 PAM = positive allosteric modulators of human muscarinic M5 receptor. P08912. CHO-K1 hM5, Fluo-8 calcium, ACh EC20 PAM; 0% = ACh EC20, 100% = ACh EC100. activation, % at 3 µM. hit rate 0.3% among 360,000. AID 624038;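 active = activation above the run cutoff, the mean activation of all test compounds plus 3 SD, cut at about 18% in these data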
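Test system: CHO-K1 hM5 cells / Doses: single-point, 3 µM nominal / Times: Post-acetylcholine fluorescence recording 140 s / Technique: Fluo-8 calcium fluorescence / Measure: Max/basal fluorescence ratio as % of EC20–EC100 ACh window / Benchmarks: low control EC20 acetylcholine (0%), high control EC100 acetylcholine (100%) / Replicates: one well per compound, no replicates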
M4 antag = CHRM4 antagonism in calcium assay | hit rate 0.73% among 360,000 | CHO-hM4 cells, ACh EC80, Fluo-8 calcium fluorescence | AID 624125 | inhibition, % at 3 µM | P08173;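 active = inhibition above its plate's cutoff, the mean inhibition of sample wells plus 3 SD, cut at about 27% in these data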;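 also: 0% = acetylcholine EC80 with DMSO and 100% = DMSO without agonist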
* hit, by the source's call. Shown are actives, neighbours in structure and some others; about 1.9% of the full set was active somewhere.

SMILES	CHRM5 antagonist	CHRM5 agonist	CHRM4 PAM	CHRM4 agonist	CHRM5 PAM	M4 antag
O=C(NCCCN1CCOCC1)c1ccc2c(c1)N(Cc1cccc(Cl)c1)C(=O)CS2	9.5	-7.0	-20.4	3.3	-13.4	36.1*
CC(C)OP(=O)(OC(C)C)C(Nc1ccc(C(=O)O)cc1)c1ccccc1 (stereo unspecified)	0.1	0.6	31.8*	0.8	-0.5	38.0*
CC(=O)c1ccc(NC(=O)Nc2ccc(Cl)cc2)cc1	24.0	10.2	-14.5	27.5	-20.6	5.8
COc1ccc(S(=O)(=O)N(C)C[C@@H]2OCc3cnnn3CCCC(=O)N([C@@H](C)CO)C[C@@H]2C)cc1	-4.9	1.1	19.1*	0.6	-3.0	-17.1
CC(=O)NC(=S)Nc1ccc(NC(=S)NC(=O)/C=C/c2ccco2)cc1	10.8	24.9*	34.0*	1.4	9.8	-19.0
CCC(=O)c1ccc(OCC(=O)OCC(=O)N2c3ccccc3NC(=O)C2(C)C)cc1	5.7	2.1	-1.1	4.7	-4.9	-14.3
CCCCSc1nc(NCc2ccco2)c2c3c(sc2n1)COC(C)(C)C3	-1.3	-0.6	-2.2	-2.4	3.0	8.3
COc1ccc(N2CCN(c3ncnc4c3[nH]c3ccccc34)CC2)cc1	28.4*	7.8	-11.2	22.8	-21.0	28.4*
CN(C(=O)c1cccc(NC(=O)Cc2ccc(NC(=O)C3CCCN(C(=O)C4CCC4)C3)cc2)c1)C1CCCC1 (stereo unspecified)	-2.3	-2.7	2.4	0.2	1.8	-7.0
CCc1ccc(N/C(SC)=C(/C#N)C(N)=O)cc1	-4.8	2.2	3.4	-1.0	-3.8	-10.9
CC(=O)N1CCN(Cc2cc(=O)oc3ccccc23)CC1	9.8	1.0	-4.7	0.1	-5.9	3.6
N#Cc1c(SCC(=O)Nc2cccc(C(F)(F)F)c2)sc2c(O)cc(=O)[nH]c12	-0.9	0.1	0.1	-0.4	0.4	-21.2
O=C(NC(=S)NNC(=O)c1cccs1)c1ccco1	3.7	-1.5	-6.2	0.5	-3.5	7.8
COc1cccc(N2CCN(C(=O)c3cccn4c(=O)c5c(C)c(C)sc5nc34)CC2)c1	-14.6	7.6	3.0	2.0	18.6*	2.4
CCN1CCN(c2ccc(NC(=O)c3ccccc3F)cc2Cl)CC1	11.9	-17.7	-13.1	-0.1	-25.8	16.4
CC(C)C(=O)Nc1c(-c2ccccc2F)c(=O)c2ccccc2n1C	4.3	-2.0	5.7	1.1	0.4	-10.1
CCSc1nncn1/N=C/c1ccc(OC)c(OC)c1	-2.2	-1.7	9.1	0.2	-0.2	1.0
COc1ccc(-n2nc(C(=O)NCC(=O)N3CCCCC3)c3ccccc3c2=O)cc1	5.3	-0.9	0.9	9.8	-5.0	-5.8
Cc1noc(C)c1COc1ccc(C(=O)OCC(=O)Nc2ccc(C(=O)N(C)C)cc2)cc1	8.7	0.2	2.3	0.0	-2.9	-6.7
C[N+]1(C)CCCC(OC(=O)C(O)(c2ccccc2)c2ccccc2)C1 (stereo unspecified)	98.9*	-1.6	-16.8	0.0	-18.6	98.6*
CCSc1nnc(NC(=O)CSc2nc3c(c(=O)n2CCOC)SC(C)C3)s1 (stereo unspecified)	2.2	0.1	-11.8	0.2	-8.1	31.7*
Cn1cc([C@@H]2C[C@H]3CN(Cc4cccc(Cl)c4)C(=O)[C@]34CCCN24)c2ccccc21	11.8	-3.3	-11.7	2.6	-7.3	29.8*
C=CCN1C(=O)C2(OCCCO2)c2cc(C)ccc21	-2.8	2.3	-2.3	1.1	20.1*	0.0
CCCCCCOc1ccc(N2C(=O)CC(N3CCN(CCN=CC4C(=O)CC(C)(C)CC4=O)CC3)C2=O)cc1 (stereo unspecified)	12.8	-3.4	-5.5	3.4	-7.2	0.9
CN(C1CCCCC1)S(=O)(=O)c1ccc2c(c1)c(=O)c(C(=O)NCCN1CCCC1)cn2C	-3.5	-2.5	-12.1	1.2	3.1	1.6
SMILES	CHRM5 antagonist	CHRM5 agonist	CHRM4 PAM	CHRM4 agonist	CHRM5 PAM	M4 antag
CN(C)CCCNC(=O)N1c2ccccc2C=Cc2ccccc21	71.7*	-21.6	-15.7	0.5	-29.4	67.8*
Cc1ccc(NS(=O)(=O)c2c(C)[nH]c(C)c2C(=O)N2CCCCC2)c(Cl)c1	18.0	-3.7	-2.2	3.1	-6.7	-4.2
COC(=O)c1c(NC(=S)NC(=O)c2ccco2)sc2c1CCCC2	0.0	1.4	32.6*	0.1	1.5	-1.5
CCCCNc1c2c3c(cccc3n(C)c1=O)C(=O)c1ccccc1-2	71.4*	140.2*	-39.4	175.9*	-17.5	76.6*
N#CC1(Nc2ccc(Br)cc2)CCCC1	25.9	-0.7	-2.2	0.5	-8.7	12.0
COc1ccc(NC(=O)COC(=O)CNS(=O)(=O)/C=C/c2ccccc2)cc1OC	13.5	-1.2	1.8	1.3	0.2	7.0
CC1CCN(S(=O)(=O)c2ccc(C(=O)Nc3nnc(-c4ccco4)o3)cc2)CC1	-34.8	1.3	5.7	-0.2	29.0*	2.5
O=C(CSc1nc(O)cc(=O)n1-c1ccccc1)Nc1ccc2c3c(cccc13)CC2	-4.4	0.3	19.5*	1.1	7.6	-12.3
Nc1nc(N2CCCCC2)nc2ccccc12	16.3	-8.0	-18.8	0.9	-22.9	21.5
Cc1ccccc1CC(=O)Nc1cc(C(C)(C)C)on1	5.7	0.9	-8.6	-0.8	-3.1	3.7
C=CCNC(=O)CN1C2CCCC1CC(NC(=O)c1ccccc1C)C2 (stereo unspecified)	-0.1	-1.1	9.6	1.0	-0.4	3.5
CCC(C)[C@H](NC(=O)[C@@H]1CSC2c3ccccc3C(=O)N21)C(=O)NCc1ccco1 (stereo partly specified)	11.9	-2.0	3.3	0.4	-6.2	-1.6
O=C(c1cc2ccccc2[nH]1)N(Cc1cccnc1)CC1CCCN(C2CCCCC2)C1 (stereo unspecified)	-8.9	-8.5	-6.9	0.4	-0.2	16.5
COc1ccc(CCNC(=O)CS(=O)(=O)c2cn(CC(=O)N3CCCC3)c3ccccc23)cc1OC	-7.6	0.8	-1.9	1.3	-6.4	26.6*
CCOC(=O)CSc1nc(C)c2cccc(C)c2n1	-5.1	-0.4	7.7	0.5	19.2*	-7.9
CC(=O)OCCn1c2nc(=O)[nH]c(=O)c-2nc2cc(C)c(C)cc21	42.0*	417.5*	-18.3	229.5*	-29.6	37.4*
CC(C)(C)N(Cc1ccccc1)C(=O)COC(=O)c1ccc(N2CCCC2=O)cc1	5.5	2.1	5.7	0.6	3.2	-5.6
CCCCCCCCCCCCCCCC[n+]1ccc(C(N)=O)cc1	14.3	-2.7	-20.9	0.7	-12.7	11.8
O=C(NCc1ccon1)C1CCC(=O)N(CCc2ccc(Cl)cc2)C1 (stereo unspecified)	-6.2	-2.0	16.3*	1.2	21.2*	-8.8
Cc1cc(C)nc(/N=C(\N)N(Cc2ccccc2)Cc2ccccc2)n1	92.5*	-8.8	-22.1	5.6	-22.7	39.4*
CN1CCN(c2ncnc3scc(-c4ccccc4Cl)c23)CC1	29.8*	-7.8	-9.5	3.6	-15.6	3.7
CCOC(=O)C1CCN(C(=O)c2cc3cc(Cl)ccc3[nH]2)CC1	-2.5	-2.0	5.4	2.6	-1.7	-17.9

Screening results as filed in PubChem BioAssay.
